In ChEMBL document CHEMBL1121715, “New antiarrhythmic agents. 4. 1'-(Aminoalkyl)-1,2,3,4-tetrahydronaphthalene-1-spiro-3'-pyrrolidine-2',5'-dione derivatives” (J Med Chem, 1981):

Key:
Canis familiaris [1] = species: Canis familiaris; experiment: The Maximum dose of the Compound; format: functional, Canis lupus familiaris
Outline: (§1)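 Adult female dogs (6.7–14.5 kg) had two-stage ligation of the left anterior descending coronary artery the day before testing. After control ventricular rate, % ectopic beats and mean arterial pressure were recorded, the drug (HCl salt, isotonic solution) was infused iv without anesthesia at 0.1, 0.5 or 1.0 (mg/kg)/min, mostly 0.5. Infusion continued until the arrhythmia was abolished or cardiovascular/CNS toxicity appeared. Cumulative dose is given in mmol/kg; toxicity included convulsion and P-R prolongation ≥25%.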

Mus musculus [2] = experiment: Protection against chloroform induced arrhythmias in mice after subcutaneous administration at 100 mg/kg dose.; format: functional
Outline: (§2)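 Groups of 10 unanesthetized mice got sc injection of drug in 0.9% saline. After 20 min observation they were placed one by one in chloroform-vapor-saturated air. When breathing stopped, the thorax was opened and the heart inspected by eye; coordinated ventricular contractions counted as protected.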

Canis familiaris [3] = experiment: Ventricular rate was measured in anesthetized dog at 0.023 dose; format: functional, Canis lupus familiaris, Heart; conditions: in the assay text read “unanesthetized” for “anesthetized”; outline: as §1
Canis familiaris [4] = experiment: Ventricular rate was measured in anesthetized dog at 0.015 dose; format: functional, Canis lupus familiaris, Heart; conditions: in the assay text read “unanesthetized dog” for “anesthetized dog”; outline: as §1
Canis familiaris [5] = experiment: % ectopic beats was measured in anesthetized dog at 0.038 dose; format: functional, Canis lupus familiaris, Heart; conditions: in the assay text read “unanesthetized” for “anesthetized”
Outline: (§3)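 Adult female dogs (6.7–14.5 kg) had the left anterior descending coronary artery ligated in two stages the day before testing. Dogs were unanesthetized. Ectopic beats (% of ventricular rate) and mean arterial pressure were read at maximal antiarrhythmic effect against the cumulative dose.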

[6] = Volume of distribution was measured at given dose of 83 umol/kg; format: ADME, organism-based; conditions: in vivo
Outline: (§4)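 In dogs given iv infusions, blood samples were alkaline-extracted (pH 10.3) into methylene chloride and derivatized with heptafluorobutyrylimidazole. Concentrations were measured by GC-FID against an internal standard using standard curves. Clearance was total dose ÷ blood-level AUC (zero to infinity), and volume of distribution was clearance ÷ elimination rate constant.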

Canis familiaris [7] = species: Canis familiaris; experiment: Toxicity of blood level was measured; format: organism-based, Canis lupus familiaris; conditions: dog, in vivo
Outline: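 In coronary-ligated conscious dogs under iv infusion, blood was sampled at toxicity. Drug was extracted with methylene chloride at pH 10.3 (ammonium citrate/ammonia) with another analogue as internal standard, then derivatized with heptafluorobutyrylimidazole. Assay was GC-FID on 3% JXR, quantified from drug/internal standard peak-height ratio against standard curves; results in μmol/mL.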

Canis familiaris [8] = species: Canis familiaris; experiment: The Maximum dose of the compound; format: functional, Canis lupus familiaris; outline: as §1
Canis familiaris [9] = experiment: % ectopic beats was measured in anesthetized dog at 0.015 dose; format: functional, Canis lupus familiaris, Heart; conditions: in the assay text read “unanesthetized” for “anesthetized”; outline: as §3
Canis familiaris [10] = experiment: Blood level was measured in anesthetized dog at 0.015 dose; format: functional, Canis lupus familiaris
Canis familiaris [11] = experiment: MABP value was measured in anesthetized dog at 0.018 dose; format: functional, Canis lupus familiaris; conditions: in the assay text read “unanesthetized dog” for “anesthetized dog”; outline: as §3
Canis familiaris [12] = experiment: % ectopic beats was measured in anesthetized dog at 0.018 dose; format: functional, Canis lupus familiaris, Heart; conditions: in the assay text read “unanesthetized” for “anesthetized”; outline: as §3
Canis familiaris [13] = experiment: % ectopic beats was measured in anesthetized dog at 0.053 dose; format: functional, Canis lupus familiaris, Heart; conditions: in the assay text read “unanesthetized” for “anesthetized”; outline: as §3
Canis familiaris [14] = experiment: % ectopic beats was measured in unanesthetized dog at 0.058 dose
Canis familiaris [15] = experiment: Ventricular rate was measured in anesthetized dog at 0.038 dose; format: functional, Canis lupus familiaris, Heart; conditions: in the assay text read “unanesthetized dog” for “anesthetized dog”; outline: as §1
Canis familiaris [16] = experiment: Ventricular rate was measured in anesthetized dog at 0.053 dose; format: functional, Canis lupus familiaris, Heart; conditions: in the assay text read “unanesthetized dog” for “anesthetized dog”; outline: as §1
Canis familiaris [17] = experiment: Blood level was measured in anesthetized dog at 0.038 dose; format: functional, Canis lupus familiaris
Canis familiaris [18] = experiment: Blood level was measured in anesthetized dog at 0.023 dose; format: functional, Canis lupus familiaris
[19] = Maximal concentration in dogs after intravenous administration; conditions: dog, in vivo
Canis familiaris [20] = experiment: as above; conditions: dog, in vivo
Canis familiaris [21] = experiment: MABP value was measured in anesthetized dog at 0.023 dose; format: functional, Canis lupus familiaris; conditions: in the assay text read “unanesthetized dog” for “anesthetized dog”; outline: as §3
Mus musculus [22] = species: Mus musculus; experiment: Percentage toxicity measured as loss of righting reflex.; format: organism-based; conditions: in vivo
Outline: (§5)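 Mice (groups of 10) were dosed sc with drug in 0.9% saline and watched for 20 min for overt toxicity (ataxia, convulsions, loss of righting reflex, death) before chloroform exposure.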

Canis familiaris [23] = experiment: MABP value was measured in anesthetized dog at 0.015 dose; format: functional, Canis lupus familiaris; conditions: in the assay text read “unanesthetized dog” for “anesthetized dog”; outline: as §3
[24] = Percentage toxicity measured as death of mice.; format: organism-based; design: concentration or dose not given beside the values; conditions: mouse, in vivo; read-out: Death
Canis familiaris [25] = experiment: % ectopic beats was measured in anesthetized dog at 0.023 dose; format: functional, Canis lupus familiaris, Heart; conditions: in the assay text read “unanesthetized” for “anesthetized”; outline: as §3
Canis familiaris [26] = species: Canis familiaris; experiment: Nature of toxicity was expressed; A-V convulsion; format: organism-based, Canis lupus familiaris; conditions: dog, in vivo; outline: as §1
Canis familiaris [27] = experiment: Ventricular rate was measured in anesthetized dog at 0.018 dose; format: functional, Canis lupus familiaris, Heart; conditions: in the assay text read “unanesthetized dog” for “anesthetized dog”; outline: as §1
Canis familiaris [28] = species: Canis familiaris; experiment: The dose at which toxicity was measured; 0.065; 0.0182; format: organism-based, Canis lupus familiaris; conditions: dog, in vivo; outline: as §1
Canis familiaris [29] = experiment: MABP value was measured in anesthetized dog at 0.038dose; format: functional, Canis lupus familiaris; conditions: in the assay text read “unanesthetized dog” for “anesthetized dog”; outline: as §1
[30] = Total body clearance was measured at given dose; format: ADME
Outline: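 Blood levels came from the iv-infused dogs, measured by GC-FID after methylene chloride extraction and heptafluorobutyryl derivatization with an internal standard. Total body clearance was total dose divided by the blood-level AUC (zero to infinity); volume of distribution was clearance divided by the elimination rate constant.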

Canis familiaris [31] = experiment: Blood level was measured in anesthetized dog at 0.018 dose; format: functional, Canis lupus familiaris
Mus musculus [32] = experiment: Protection against chloroform induced arrhythmias was measured in mice after sc administration at given dose; format: functional; outline: as §2
[33] = Volume of distribution was measured at given dose of 227 uM/kg; format: ADME, organism-based; conditions: in vivo; outline: as §4
Canis familiaris [34] = experiment: MABP value was measured in anesthetized dog at 0.058 dose; format: functional, Canis lupus familiaris; conditions: in the assay text read “unanesthetized dog” for “anesthetized dog”; outline: as §1
Mus musculus [35] = species: Mus musculus; experiment: Percentage toxicity measured as ataxia.; format: organism-based; conditions: in vivo; outline: as §5
Canis familiaris [36] = experiment: Blood level was measured in anesthetized dog at 0.058 dose; format: functional, Canis lupus familiaris
Canis familiaris [37] = experiment: Blood level was measured in anesthetized dog at 0.053 dose; format: functional, Canis lupus familiaris
Mus musculus [38] = species: Mus musculus; experiment: Percentage toxicity measured as convulsions.; format: organism-based; conditions: in vivo; outline: as §5
Canis familiaris [39] = experiment: Ventricular rate was measured in anesthetized dog at 0.058 dose; format: functional, Canis lupus familiaris, Heart; conditions: in the assay text read “unanesthetized” for “anesthetized”
Outline: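 Adult female dogs (6.7–14.5 kg) had ventricular arrhythmias from two-stage ligation of the left anterior descending coronary artery the day before. Ventricular rate (bpm) was read at maximal antiarrhythmic effect against cumulative dose.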

Canis familiaris [40] = experiment: MABP value was measured in anesthetized dog at 0.053 dose; format: functional, Canis lupus familiaris; conditions: in the assay text read “unanesthetized dog” for “anesthetized dog”; outline: as §1

**Q.** Which Dose (Canis familiaris [1]) does the source give for `CN(C)CCCCN1C(=O)CC2(CCCc3ccc(O)cc32)C1=O` (stereo unspecified) here?
**A.** 83 µM/kg

**Q.** What about the Protection (Mus musculus [2]) of the same compound?
**A.** 100%

**Q.** What about the Ventricular rate (Canis familiaris [3]) of the same compound?
**A.** 138 beats min-1

**Q.** And the Ventricular rate (Canis familiaris [4])?
**A.** 165 beats min-1

**Q.** And the Etopic beats (Canis familiaris [5])?
**A.** 0%

**Q.** And the Vd [6]?
**A.** 3.02 L/kg

**Q.** And the Blood level (Canis familiaris [7])?
**A.** 12 µM

**Q.** And the Dose (Canis familiaris [8])?
**A.** 227 µM/kg

**Q.** What about the Etopic beats (Canis familiaris [9]) of the same compound?
**A.** 0%

**Q.** What about the Blood level (Canis familiaris [10]) of the same compound?
**A.** 0.024 uM ml-1

**Q.** What about the MABP (Canis familiaris [11]) of the same compound?
**A.** 120 mmHg

**Q.** What about the Etopic beats (Canis familiaris [12]) of the same compound?
**A.** 1%

**Q.** And the Etopic beats (Canis familiaris [13])?
**A.** 3%

**Q.** What about the Ectopic beats (Canis familiaris [14]) of the same compound?
**A.** 4%

**Q.** What about the Ventricular rate (Canis familiaris [15]) of the same compound?
**A.** 171 beats min-1

**Q.** And the Ventricular rate (Canis familiaris [16])?
**A.** 183 beats min-1

**Q.** What about the Blood level (Canis familiaris [17]) of the same compound?
**A.** 0.023 uM ml-1

**Q.** What about the Blood level (Canis familiaris [18]) of the same compound?
**A.** 0.02 uM ml-1

**Q.** And the Cmax [19]?
**A.** 37 µM

**Q.** What about the Cmax (Canis familiaris [20]) of the same compound?
**A.** 30 µM

**Q.** What about the MABP (Canis familiaris [21]) of the same compound?
**A.** 110 mmHg

**Q.** What about the “Loss of righting reflex” value (Mus musculus [22]) of the same compound?
**A.** 0%

**Q.** And the MABP (Canis familiaris [23])?
**A.** 85 mmHg

**Q.** And the mortality [24]?
**A.** 0%

**Q.** And the Etopic beats (Canis familiaris [25])?
**A.** 93%

**Q.** And the Nature (Canis familiaris [26])?
**A.** A-V convulsion

**Q.** What about the Ventricular rate (Canis familiaris [27]) of the same compound?
**A.** 150 beats min-1

**Q.** And the Dose (Canis familiaris [28])?
**A.** A-V convulsion

**Q.** And the MABP (Canis familiaris [29])?
**A.** 105 mmHg

**Q.** What about the ClB [30] of the same compound?
**A.** 17.5 mL/min/kg

**Q.** What about the clearance ([30]; ClB) of the same compound?
**A.** 31.6 mL/min/kg

**Q.** What about the Blood level (Canis familiaris [31]) of the same compound?
**A.** 0.022 uM ml-1

**Q.** And the ED50 (Mus musculus [32])?
**A.** 160 µmol/kg

**Q.** And the Vd [33]?
**A.** 3.35 L/kg

**Q.** What about the MABP (Canis familiaris [34]) of the same compound?
**A.** 95 mmHg

**Q.** And the Ataxia (Mus musculus [35])?
**A.** 0%

**Q.** And the Blood level (Canis familiaris [36])?
**A.** 0.017 uM ml-1

**Q.** And the Blood level (Canis familiaris [37])?
**A.** 0.028 uM ml-1

**Q.** And the Convulsion (Mus musculus [38])?
**A.** 0%

**Q.** And the Ventricular rate (Canis familiaris [39])?
**A.** 171 beats min-1

**Q.** What about the MABP (Canis familiaris [40]) of the same compound?
**A.** 135 mmHg
